Measurements as given in ChEMBL document CHEMBL1132467, “Structural specificity of chloroquine-hematin binding related to inhibition of hematin polymerization and parasite growth” (J Med Chem, 1999).

Legend:
[1] = Association constant evaluated towards Hematin mu-oxo dimer
Plasmodium falciparum [2] = experiment: Parasite growth in chloroquine-resistant Plasmodium falciparum K1
Plasmodium falciparum [3] = experiment: Parasite growth in chloroquine-sensitive Plasmodium falciparum NF54; assay type: functional, organism-based
Procedure, shortened: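 P. falciparum NF54 or K1 was maintained by the Trager-Jensen culture method with minor variations. Growth inhibition was measured by a semiautomated microdilution assay on asynchronous stock cultures.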

[4] = target: hematin (cell-free polymerization, no protein); experiment: Inhibition of hematin polymerization

| Compound | Ka [1] [M⁻¹] | IC50 (Plasmodium falciparum [2]) [µM] | IC50 (Plasmodium falciparum [3]) [µM] | IC50 [4] [µM] |
| --- | --- | --- | --- | --- |
| Nc1ccnc2cc(Cl)ccc12 | 52000 | 1 | 1.7 | – |
| CCN(CC)CCCC(C)Nc1ccnc2ccc(Cl)cc12 (stereo not given) | – | 4.9 | 0.17 | > 2500 |
| CCN(CC)CCCC(C)Nc1ccnc2cc(Br)ccc12 (stereo not given) | 120000 | 1.4 | 0.093 | – |
| CCNCCCC(C)Nc1ccnc2cc(Cl)ccc12 (stereo not given) [DESETHYLCHLOROQUINE] | 180000 | 1.3 | 0.045 | 15 |
| CCN(CC)CCCC(C)Nc1ccnc2cc([N+](=O)[O-])ccc12 (stereo not given) | 290000 | 0.068 | 0.015 | – |
| CCN(CC)CCCC(C)Nc1cc(C)nc2cc(Cl)ccc12 (stereo not given) | 91000 | 1.1 | 0.15 | – |
| CCN(CC)CCCC(C)Nc1c(C)cnc2cc(Cl)ccc12 (stereo not given) | 150000 | 0.059 | 0.02 | 15 |
| CCN(CC)CCCC(C)Nc1ccnc2cc(N)ccc12 (stereo not given) | 290000 | 4.3 | 2.6 | > 2500 |
| CCN(CC)CCCC(C)Nc1ccnc2ccccc12 (stereo not given) | 85000 | 8 | 0.35 | > 2500 |
| CCC(CC)CCCC(C)Nc1ccnc2cc(Cl)ccc12 (stereo not given) | 79000 | 0.2 | 0.054 | – |
| CCN(CC)CC(C)Nc1ccnc2cc(Cl)ccc12 (stereo not given) | 270000 | 0.093 | 0.041 | 18 |
| CCN(CC)CCCCC(C)Nc1ccnc2cc(Cl)ccc12 (stereo not given) | 150000 | 0.42 | 0.024 | – |
| CCNc1ccnc2cc(Cl)ccc12 | 46000 | 0.87 | 0.82 | 70 |
